This note sets out measurements from ChEMBL document CHEMBL1155292, “Synthesis, analgesic and anti-inflammatory activities evaluation of some bi-, tri- and tetracyclic condensed pyrimidines” (Eur J Med Chem, 2009).

The test system of data set [1] is Rattus norvegicus. Description: Antiinflammatory activity in albino rat assessed as inhibition of carrageenan-induced paw edema at 0.029 mmol/kg, po after 2 hrs relative to control. It counts as functional. In a few lines: (§1)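 Adult albino rats of either sex, 120–150 g, six per group. Compounds at 0.029 mmol/kg suspended in saline with a few drops of Tween 80 and given by oral stomach tube. After 1 h, 0.1 ml of freshly prepared 1% carrageenan in saline injected subplantar into the right hind paw. Paw thickness measured at 1–4 h; % edema inhibition versus control; mean ± SEM; ANOVA.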

Data set [2] relates to Rattus norvegicus. Description: Antiinflammatory activity in albino rat assessed as inhibition of carrageenan-induced paw edema at 0.029 mmol/kg, po after 1 hr relative to control. In kind it is functional. In a few lines: as §1
The test system of data set [3] is Rattus norvegicus. The data set can be described thus: Antiinflammatory activity in albino rat assessed as inhibition of carrageenan-induced paw edema at 0.029 mmol/kg, po after 3 hrs relative to control. It counts as functional. In a few lines:
as §1

Data set [4] relates to Rattus norvegicus. The data set can be described thus: Antiinflammatory activity in albino rat assessed as inhibition of carrageenan-induced paw edema at 0.029 mmol/kg, po after 4 hrs relative to control. In kind it is functional. The method in brief: as §1
In data set [5] the test system is Rattus norvegicus. Description: Gastrointestinal toxicity in albino rat assessed as ulcerogenic index at 0.029 mmol/kg, po after 5 hrs. Particulars: in vivo. In kind it is organism-based. In a few lines:
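Adult albino rats of either sex (120–150 g), 6 per group, got the test compounds orally by stomach tube as a suspension in saline with a few drops of tween 80. They were the same rats used in the carrageenan paw-edema test. Stomachs were then opened along the great curvature and examined for lesions or bleeding. Ulceration was recorded as the number of rats with ulcers out of 6.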

Data set [6] relates to Mus musculus. The data set can be described thus: Analgesic activity in albino mouse assessed as decrease in acetic acid-induced writhing at 8.45 mg/kg, po administered 1 hr prior to acetic acid challenge relative to control. In kind it is functional. The method in brief: (§2)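 Albino mice of either sex, 18–22 g, six per group. Test agents suspended in saline with a few drops of Tween 80 and given by oral stomach tube; controls handled identically without drug. After 1 h, 0.3 ml of 1% acetic acid ip. Writhing contractions counted for 30 min, starting 5 min after injection. % protection versus control mean; mean ± SEM; one-way ANOVA with post hoc test.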

Data set [7] has as its system Rattus norvegicus. The data set can be described thus: Antiinflammatory activity in albino rat assessed as inhibition of carrageenan-induced paw edema at 0.029 mmol/kg, po after 4 hrs relative to indomethacin. It counts as functional. In a few lines: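 Rat carrageenan paw edema: oral 0.029 mmol/kg in saline/Tween 80, 1 h before subplantar 0.1 ml 1% carrageenan into the right hind paw; six rats per group. Potency is % inhibition of the test compound divided by % inhibition of indomethacin at 4 h.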

Data set [8] relates to Mus musculus. The data set can be described thus: Analgesic activity in albino mouse assessed as decrease in acetic acid-induced writhing at 10.45 mg/kg, po administered 1 hr prior to acetic acid challenge relative to control. In kind it is functional. In a few lines: as §2
The test system of data set [9] is Mus musculus. The data set can be described thus: Analgesic activity in albino mouse assessed as decrease in acetic acid-induced writhing at 7.63 mg/kg, po administered 1 hr prior to acetic acid challenge relative to control. It counts as functional. The method in brief:
as §2

Data set [10] concerns Mus musculus. Description: Analgesic activity in albino mouse assessed as decrease in acetic acid-induced writhing at 11.32 mg/kg, po administered 1 hr prior to acetic acid challenge relative to control. In kind it is functional. In a few lines: as §2
Data set [11] concerns Rattus norvegicus. Description: Antiinflammatory activity in albino rat assessed as inhibition of carrageenan-induced paw edema at 20 mg/kg, po. In kind it is functional. In a few lines: (§3)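 Rat carrageenan paw edema with oral dosing at 10, 15, 20 and 25 mg/kg, suspended in saline with Tween 80, 1 h before subplantar 0.1 ml 1% carrageenan into the right hind paw. % edema inhibition versus control at each dose; IC50 (mg/kg) derived from these four doses.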

For data set [12], the system named is Rattus norvegicus. The data set can be described thus: Antiinflammatory activity in albino rat assessed as inhibition of carrageenan-induced paw edema at 10 mg/kg, po. In kind it is functional. In a few lines:
as §3

For data set [13], the system named is Rattus norvegicus. Description: Antiinflammatory activity in albino rat assessed as inhibition of carrageenan-induced paw edema at 25 mg/kg, po. It counts as functional. In a few lines: as §3
Data set [14] has as its system Rattus norvegicus. Description: Antiinflammatory activity in albino rat assessed as inhibition of carrageenan-induced paw edema at 15 mg/kg, po. In kind it is functional. The method in brief: as §3
The subject of data set [15] is Rattus norvegicus. Description: Antiinflammatory activity in po dosed albino rat assessed as inhibition of carrageenan-induced paw edema. It counts as functional, organism-based. In a few lines: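 Adult albino rats of either sex, 120–150 g, groups of 6. Compound suspended in saline with a few drops of tween 80, given by oral stomach tube 1 h before subplantar injection of freshly prepared 1% carrageenan (0.1 ml) in saline into right hind paw. Paw thickness read at 1–4 h; % edema inhibition versus carrageenan control; mean ± SEM, one-way ANOVA with post hoc test.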

Data set [16] has as its system Mus musculus. Description: Analgesic activity in albino mouse assessed as decrease in acetic acid-induced writhing at 11.52 mg/kg, po administered 1 hr prior to acetic acid challenge relative to control. In kind it is functional. In a few lines:
as §2

For data set [17], the system named is Mus musculus. Description: Analgesic activity in albino mouse assessed as decrease in acetic acid-induced writhing at 12.04 mg/kg, po administered 1 hr prior to acetic acid challenge relative to control. It counts as functional. The method in brief: as §2

Regarding `CCCn1cnc2c(c1=N)C1CCCN1C(=S)N2CC` (stereo not given), the inhibition in vivo at 29 µmol/kg in the data set with Rattus norvegicus [1] is 15.7%; with Rattus norvegicus [2] it was 13.5%; in the data set on Rattus norvegicus [3] it was 9.37%; with Rattus norvegicus [4] it was 6.82%. Further, the UI result in the data set with Rattus norvegicus [5] is on record as “Non-toxic”. In the data set on Mus musculus [6], the inhibition in vivo at 8.45 mg/kg worked out at 77.2%. Moreover, the relative potency at 29 µmol/kg in the data set on Rattus norvegicus [7] was determined as 0.24.
For `O=C1NC(c2ccccc2)NC2=C1C1CCCN1C(=O)N2c1ccccc1` (stereo not given), the inhibition in vivo at 29 µmol/kg turned out to be 12.4% with Rattus norvegicus [1], 4.47% in the data set on Rattus norvegicus [2], 11.5% in the data set on Rattus norvegicus [3] and 10.6% with Rattus norvegicus [4]. Besides, in the data set with Mus musculus [8], the inhibition in vivo at 10.45 mg/kg came to 77.7%. Moreover, the relative potency at 29 µmol/kg in the data set with Rattus norvegicus [7] is 0.38.
On to `CCN1C(=S)N2CCCC2c2c1ncn(C)c2=N` (stereo not given), for which the inhibition in vivo at 7.63 mg/kg in the data set with Mus musculus [9] turned out to be 97.6%. The inhibition in vivo at 29 µmol/kg in the data set with Rattus norvegicus [1] was 14.1%; in the data set with Rattus norvegicus [2], 11.2%; in the data set on Rattus norvegicus [3], 11.5%; in the data set with Rattus norvegicus [4] it was 9.93%. Further, the UI entry with Rattus norvegicus [5] was “Non-toxic”. For the same compound, the relative potency at 29 µmol/kg in the data set with Rattus norvegicus [7] came to 0.36.
For the compound `COc1ccc(C2NC(=O)C3=C(N2)N(c2ccccc2)C(=O)N2CCCC32)cc1` (stereo not given), the inhibition in vivo at 29 µmol/kg in the data set with Rattus norvegicus [1] is 6.64%; in the data set with Rattus norvegicus [2], 6.72%; in the data set with Rattus norvegicus [3] it was 13.7%; in the data set on Rattus norvegicus [4], 18.6%. In addition, in the data set on Mus musculus [10], the inhibition in vivo at 11.32 mg/kg was 84.4%. The relative potency at 29 µmol/kg with Rattus norvegicus [7] was 0.68.
On to `O=C1CN=C2C3=C(N=C(c4ccccc4)N12)N(c1ccccc1)C(=O)N1CCCC31` (stereo not given), for which the inhibition in vivo at 20 mg/kg with Rattus norvegicus [11] turned out to be 61.3%. Further, the inhibition in vivo at 29 µmol/kg in the data set on Rattus norvegicus [1] worked out at 22.3%; in the data set with Rattus norvegicus [2], 14.6%; in the data set with Rattus norvegicus [3], 27.4%; with Rattus norvegicus [4], 29.2%. Also, the inhibition in vivo at 10 mg/kg in the data set on Rattus norvegicus [12] amounted to 17%. Also, in the data set with Rattus norvegicus [13], the inhibition in vivo at 25 mg/kg is 68.4%. The inhibition in vivo at 15 mg/kg in the data set on Rattus norvegicus [14] was 40%. In addition, in the data set on Rattus norvegicus [5], the UI result is recorded as “Non-toxic”. The IC50 in the data set with Rattus norvegicus [15] was found to be 17.62 mg/kg. Also, in the data set on Rattus norvegicus [7], the relative potency at 29 µmol/kg turned out to be 1.06. Also, the inhibition in vivo at 11.52 mg/kg in the data set with Mus musculus [16] was found to be 78.5%.
Take `O=C1N(c2ccccc2)c2nc(-c3ccccc3)nc(N3CCCC3)c2C2CCCN12` (stereo not given): the inhibition in vivo at 29 µmol/kg was found to be 26.5% in the data set with Rattus norvegicus [1], 7.82% with Rattus norvegicus [2], 25.2% with Rattus norvegicus [3] and 15.5% in the data set with Rattus norvegicus [4]. In the data set on Rattus norvegicus [5], the UI result is reported as “Non-toxic”. For the same compound, the inhibition in vivo at 12.04 mg/kg in the data set on Mus musculus [17] turned out to be 95%. The relative potency at 29 µmol/kg with Rattus norvegicus [7] was found to be 0.56.
